Laboratory results: PMC3294036 (Nature structural & molecular biology, 2012)

Key:
calcineurin (CN) [1] = molecular target: calcineurin (CN) (UniProt Q08209); assay: Calcineurin-AKAP79 competitive binding assay; design: species or system human; conditions: for Ki: read-out: estimated Ki, competition with fluorescent PVIVIT peptide for binding to CN, GST-AKAP79(333–348) fusion proteins (14mer), representative of three experiments
[2] = system: NFAT3 (NFATc4) nuclear translocation in hippocampal neurons; assay: NFAT translocation assay after KCl depolarization; type: cell-based, rat; conditions: full-length AKAP79 expressed after AKAP150 RNAi; 3-min 90 mM KCl
calcineurin (CN) [3] = molecular target: calcineurin (CN) (UniProt Q08209); type: binding, human; conditions: 36 °C
Method in brief: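 ATTO 425-labeled AKAP79(333–408) donor (100 nM) was complexed with tetramethylrhodamine-labeled CN acceptor. The preformed complex was mixed in a stopped-flow instrument with 100 µM (final) unlabeled PVIVIT to block rebinding, at room temperature or 36 °C. Dissociation was followed as the fall in FRET signal, fitted as a single exponential; half-time was taken from the rate (n = 4).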

CN = conditions: cited from earlier work; for Kd: read-out: Kd for CN, natural recognition sites
[4] = system: CN-YFP / AKAP79-YFP mobility in rat hippocampal neuron dendritic spines; assay: FRAP microscopy in single dendritic spines; type: cell-based; conditions: wildtype AKAP79-YFP in dendritic spines, single exponential fit

Sequence of calcineurin (CN) (Q08209 1-381): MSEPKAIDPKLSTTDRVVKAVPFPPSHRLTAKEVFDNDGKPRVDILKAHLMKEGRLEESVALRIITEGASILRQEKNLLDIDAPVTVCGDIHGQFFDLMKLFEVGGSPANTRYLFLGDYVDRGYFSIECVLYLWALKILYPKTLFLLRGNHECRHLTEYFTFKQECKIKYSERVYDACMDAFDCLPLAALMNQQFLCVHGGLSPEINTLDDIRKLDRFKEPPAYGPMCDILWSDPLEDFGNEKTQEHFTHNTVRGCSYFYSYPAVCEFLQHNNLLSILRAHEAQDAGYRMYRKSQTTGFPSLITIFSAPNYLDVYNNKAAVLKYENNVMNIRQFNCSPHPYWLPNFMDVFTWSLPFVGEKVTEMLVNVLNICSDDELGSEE
Sequence of calcineurin (CN) (P63098 16-170 partner): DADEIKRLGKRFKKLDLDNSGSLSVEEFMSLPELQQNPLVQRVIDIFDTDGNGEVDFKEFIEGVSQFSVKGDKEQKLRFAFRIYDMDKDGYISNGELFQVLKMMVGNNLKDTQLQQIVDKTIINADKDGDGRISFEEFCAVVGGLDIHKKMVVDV

Substance	rescue of NFAT nuclear translocation [2]	Kd (CN)	other results
AIAIIIT	–	–	Ki (calcineurin (CN) [1]): 3.7 µM
PAAIIIT	–	–	Ki (calcineurin (CN) [1]): 47 µM
PIAIIIA	somewhat less efficiently	–	–
PPAIIIA	as efficiently as wildtype AKAP79	–	–
PPAIIIT	completely unable to rescue signaling	–	fold stronger binding to CN than wildtype AKAP79 (calcineurin (CN) [1]; GST fusion proteins displacing labeled PVIVIT): ~ 4 fold; half-time of dissociation (calcineurin (CN) [3]; corresponding to mean dissociation rate): ~ 163 ms; mean dissociation rate (calcineurin (CN) [3]; preformed complex mixed with excess unlabelled PVIVIT, mean of n = 4): 4.24 s⁻¹
PQIIIS	–	5 µM	–
PRIEIA	–	–	shift in Kd caused by PRIEIT>PRIEIA substitution in NFAT1 (CN): 10 fold
PRIEIT	–	~25 µM	–
PSIQIT	–	~25 µM	–
PSIRIT	–	~25 µM	–
PVIAVN	–	250 µM	–
wildtype AKAP79: full-length RNAi-resistant human AKAP79 (YFP- or CFP-tagged) expressed in rat hippocampal neurons	rescued NFAT nuclear translocation	–	mobile fraction of AKAP79-YFP (maximal percent recovery) [4]: 61.8 ± 0.6%
